# UPR XBP1 act: adaptive UPR (XBP1) activation; CHO-XBP1 luciferase reporter, IRE1-XBP1 UPR activation, luminescence; percent of tunicamycin response, DMSO as zero; activation, % at 20 µM; 330,000 tested, 0.33% active;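 active means versus positive control, 20 µM dose yields 30% or more activation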;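 further: 100% = tunicamycin at 10 µg/mL and 0% = DMSO only wells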
#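 Material: CHO-XBP1 cells stably carrying IRE1-XBP1-driven luciferase reporter | Medium: F12 with 10% serum | Compound dosing: 20 µM single concentration, DMSO 1% | Incubation: Overnight seeding at 37 °C, 6 h compound treatment at 37 °C | Detection: Steady-Glo luminescence read | Read-out basis: % activation of reporter signal versus tunicamycin and DMSO controls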
# UCH37 inh: human UCH37 deubiquitinating enzyme inhibition; 330,000 tested, 0.33% active; inhibition, % (no concentration beside the values); Q9Y5K5; purified proteasome/UCH37, Ub-AMC cleavage fluorescence;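 active means mean inhibition over replicate wells above about 20%, limit read from the data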;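 further: 0% = compound-free wells with enzyme and 100% = wells lacking proteasome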
# Target sequence (Q9Y5K5 whole entry, looked up): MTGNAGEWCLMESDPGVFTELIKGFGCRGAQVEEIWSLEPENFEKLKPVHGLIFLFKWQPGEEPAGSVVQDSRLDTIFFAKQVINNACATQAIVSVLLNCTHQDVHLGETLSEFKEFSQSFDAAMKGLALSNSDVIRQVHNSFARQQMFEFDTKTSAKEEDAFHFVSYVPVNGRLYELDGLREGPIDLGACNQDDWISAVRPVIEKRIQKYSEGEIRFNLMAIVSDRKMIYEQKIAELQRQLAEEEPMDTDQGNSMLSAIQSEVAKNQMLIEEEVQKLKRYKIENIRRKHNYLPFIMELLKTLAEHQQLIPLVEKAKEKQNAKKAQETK
#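 System: Proteasome-associated human UCH37 deubiquitinase; Input: 0.15 nM proteasome in added enzyme buffer; Also added: Ub-AMC substrate from 1 µM stock; Incubation: 30 min compound-proteasome preincubation then 25 min substrate reaction, room temperature; Detection: fluorescence, ex 355 nm, em 460 nm; Read-out: % inhibition of Ub-AMC cleavage fluorescence; Benchmarks: no-proteasome and no-compound wells.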
# CHOP inh: CHOP inhibition in unfolded protein response; AID 2732; inhibition, % at 10 µM; 220,000 tested, 3.8% active; CHO-K1 CHOP-promoter luciferase, tunicamycin-induced, 15-18 h;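 active means compounds that reduced the stress-induced luciferase reporter signal by more than about 70% of percent inhibition, limit read from the data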;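 further: 0% = tunicamycin plus vehicle and 100% = wells without tunicamycin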
# CTSL1 counter: cathepsin L1 inhibition, PFM18AAP counter-screen; recombinant F. hepatica cathepsin L1, Z-Leu-Arg-MCA fluorescence; inhibition, % at 5.96 µM; 300,000 tested, 0.49% active; AID 1906;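 active means inhibition above the mean of all tested compounds plus 3 SD, set per screening campaign, cut at about 17% in these data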;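 further: 0% = plate median of test compound wells and 100% = 1 µM Z-Phe-Ala-diazomethylketone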
# CHOP UPR activ: activators of apoptotic arm of unfolded protein response (CHOP) | CHO-CHOP luciferase reporter, UPR activation, luminescence; percent of tunicamycin response over DMSO baseline | activation, % at 10 µM | 330,000 tested, 0.34% active | AID 449763;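 active means at 10 µM dose, activation of 40% or more, normalized to positive control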;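 further: 100% = tunicamycin at 10 µg/mL and 0% = DMSO alone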
#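 Test system: CHO CHOP reporter cells. Input: 500 CHO-CHOP cells per well. Medium: F12 with 10% FBS. Technique: luciferase luminescence. Measure: percent activation relative to tunicamycin control. Dosing: 10 µM compound, 0.5% DMSO. Timing: 16-18 h cell attachment, then 6 h compound exposure, 37 °C.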
# Starred values were filed as active, the others as inactive; i = inactive; · = no result shown. The full list was thinned out, with hits kept by preference.
SMILES,UPR XBP1 act,UCH37 inh,CHOP inh,CTSL1 counter,CHOP UPR activ
CC1(C)CC2CC(C)(CN2C(=O)COc2cccc3ccccc23)C1 (stereo not drawn),0,1,91*,6,-1
N#Cc1nc(-c2ccc(F)cc2)oc1NCc1ccccc1,1,-15,82*,0,1
CCOc1cccc(-c2nnc3sc(COc4ccc(C)cc4)nn23)c1,-3,7,70*,-2,0
COc1ccccc1/C=C/C=Nn1c(-c2n[nH]c3c2CCC3)n[nH]c1=S,·,6,·,·,·
CC(=O)c1sc(N/N=C\c2cccc(Br)c2)nc1C,-1,·,81*,4,3
O=C(CNC(=O)C12CC3CC(CC(C3)C1)C2)NN=Cc1ccccn1,·,0,·,·,·
Cc1cccc(N=C2C(=O)Nc3c(Cl)cccc32)c1,-2,3,·,6,1
CN(C)c1nc(N)nc(CSc2nc3cc(Cl)ccc3o2)n1,8,2,77*,4,7
CC1CC(C)CN(C(=O)c2ccc(CNc3c(N4CCCC4)c(=O)c3=O)cc2)C1 (stereo not drawn),-1,2,1,-4,1
COc1cc(C=NNC(=O)CCN2CCCCC2)ccc1O,·,-7,·,·,·
CCC(C)NC(=O)c1c(N)n(N=Cc2cccnc2)c2nc3ccccc3nc12 (stereo not drawn),·,-102,·,·,·
CCn1c(Cl)c(C=O)s/c1=N\S(=O)(=O)c1ccccc1,-7,·,105*,2,-11
O=C(Nc1ccc(S(=O)(=O)NC2=NCCCCC2)cc1)c1ccc(Cl)c([N+](=O)[O-])c1,-3,5,·,·,2
CC1CCCCC1=NNC(=S)Nc1cccnc1 (stereo not drawn),·,8,·,·,·
O=c1cc2c(nn1Cc1cccc(Cl)c1)-c1ccccc1CC2,2,0,95*,1,2
CC(=O)OCCN(Cc1ccccc1)Cc1ccc2c(c1)OCO2,-2,2,70*,0,0
O=C(NCc1ccco1)c1cc2n(n1)C(C(F)(F)F)CC(c1ccc(Br)cc1)N2 (stereo not drawn),0,2,77*,-1,2
COc1cc2nc(NC(=O)c3ccc(Cl)cc3)[nH]c(=O)c2cc1OC,-2,5,72*,4,0
CCCCCCCCn1c(N2CCN(c3cccc(Cl)c3)CC2)nc2c1c(=O)[nH]c(=O)n2C,1,0,6,1,2
COc1ccc(-c2ccnc(SCC(=O)c3ccc(OC)c(OC)c3)n2)cc1,2,1,25,6,1
O=C(N/N=C/c1cccc(F)c1)c1c(O)c2c([nH]c1=O)CCCC2,-6,·,82*,1,2
NC(=O)C1(N2CCCCC2)CCN(CC(=O)Nc2cc(Cl)ccc2Cl)CC1,-4,1,76*,6,0
NC(=O)CSc1nnc2sc3ccccc3n12,-2,24*,-17,5,2
COc1ccc(C(=O)Oc2cccc(Nc3ncnc4ccccc34)c2)cc1OC,2,-23,68,1,4
Cc1ccc2oc(-c3ccc(C)c(NC(=O)Cc4cccs4)c3)nc2c1,-1,-10,33,0,3
SMILES,UPR XBP1 act,UCH37 inh,CHOP inh,CTSL1 counter,CHOP UPR activ
COc1cccc(C2C3=C(N=c4s/c(=C\c5ccccc5O)c(=O)n42)c2ccccc2CC3)c1OC (stereo not drawn),52*,·,22,-2,105*
CCCC(NC(=O)CCl)c1ccccc1 (stereo not drawn),-2,1,4,22*,0
CC(C)=CCC/C(C)=C/CCC(C)=NO,·,3,·,·,·
O=C(Nc1cccc(-c2nc3ccccc3o2)c1)c1ccc(N2C(=O)C3C4C=CC(C4)C3C2=O)cc1 (stereo not drawn),2,6,71*,0,-4
CCOC(=O)c1ccccc1NC(=O)c1n[nH]c(=O)c2ccccc12,3,-44,93*,-1,-1
Cc1ccc(-c2nnc3ccc(SCC(=O)N4CCc5ccccc54)nn23)cc1,19,-22,85*,-1,5
COc1ccc(/C=C/C(=O)c2cc(Cl)cc(Cl)c2O)c(OC)c1,4,2,71*,1,6
COc1cccc(N2CCN(C3CC(=O)N(c4ccc(F)c(Cl)c4)C3=O)CC2)c1 (stereo not drawn),-1,1,71*,0,-2
O=C1c2ccccc2C(=O)C12OC(c1ccccc1)C1(C(=O)c3ccccc3C1=O)C2c1ccc([N+](=O)[O-])cc1 (stereo not drawn),4,4,2,1,3
Oc1ccc(/C=C/c2nc(-c3ccccc3O)n(-c3ccccc3)n2)cc1,4,-47,90*,5,3
CCc1ccc2c(c1)C1(NN=C(c3ccc(C)cc3)S1)C(=O)N2 (stereo not drawn),1,1,88*,0,2
COc1ccc(OC)c(-c2csc(NC(=O)CSc3ccc([N+](=O)[O-])cc3)n2)c1,3,33*,46,1,-1
O=C(N/N=C/c1ccc(OCc2ccccc2)cc1)c1ccco1,3,·,-57,22*,6
Cc1ccc(NC(=O)c2cc(-n3cnnc3)ccc2Cl)cc1,-1,0,33,-2,-1
Cc1occc(=O)c1OC(=O)Nc1ccc(Cl)c(Cl)c1,·,7,96*,-2,·
CC(=O)c1cn(CC(=O)Nc2ccc(C)cc2)c2ccccc12,-1,20*,26,5,1
CN(C)c1nc(-c2ccc([N+](=O)[O-])cc2)cs1,-2,4,72*,4,3
CCn1c(N=Cc2ccccc2O)nc2ccccc21,·,2,·,·,·
Fc1ccc2[nH]c3c(N4CCN(c5ccccc5)CC4)ncnc3c2c1,0,-4,61,5,1
O=C(CNC(=O)C(c1ccccc1)c1ccccc1)NN=Cc1ccc(O)c([N+](=O)[O-])c1,·,10,·,·,·
COc1ccc(CC(=O)Nc2cc3oc4ccccc4c3cc2OC)cc1,2,0,17,3,6
O=C(NN=Cc1ccoc1)c1ccccc1,·,1,·,·,·
Cc1csc(CN(C)C(=O)C2CCC(=O)N(CCN(C)C)C2)n1 (stereo not drawn),-3,-1,·,19*,-2
Cc1cc(C2=NNC(=NC3CC3)SC2)c(C)n1Cc1ccco1,·,7,95*,0,·
COc1ccc(/C=C/C(=O)c2ccc(Cl)s2)cc1O,0,1,85*,-1,11
CC(=NNC(=O)c1c(Br)c(C)nn1C)c1cccc(NC(=O)c2ccccc2F)c1,·,3,·,·,·
CC(=NNC(N)=S)C12CC3CC(CC(C3)C1)C2,·,-1,·,·,·
COc1cccc(Oc2cn[nH]c2-c2ccc(OCC(=O)NN)cc2O)c1,7,2,·,-1,1
COc1ccc(C=NNC(=O)c2ccncc2)cc1CSc1nc2ccccc2s1,·,2,·,·,·
